Sampled rows, rich in hits. Any-hit rate of the full collection: about 1.3%.
S1P4 ag: agonists of human S1P4 receptor. S1P4-expressing cell line, agonist reporter assay. AID 1509. activation, % at 4.98 µM. 0.35% of 220,000 active. O95977; in the data active = activation above about 11%;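 note: 0% = DMSO vehicle and 100% = reference agonist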
Target sequence (O95977 whole entry, looked up): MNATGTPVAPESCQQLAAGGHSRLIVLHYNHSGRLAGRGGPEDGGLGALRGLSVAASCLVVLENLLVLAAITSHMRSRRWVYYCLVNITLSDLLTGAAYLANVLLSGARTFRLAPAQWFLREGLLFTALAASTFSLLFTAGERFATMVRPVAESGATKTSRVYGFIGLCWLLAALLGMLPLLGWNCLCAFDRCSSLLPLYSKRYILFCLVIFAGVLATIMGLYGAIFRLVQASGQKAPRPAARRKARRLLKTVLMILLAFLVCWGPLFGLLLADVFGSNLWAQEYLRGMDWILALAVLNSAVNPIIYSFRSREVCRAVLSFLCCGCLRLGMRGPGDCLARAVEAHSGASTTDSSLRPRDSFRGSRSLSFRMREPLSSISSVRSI
Tb hexokinase: T. brucei hexokinase 1 inhibition; recombinant TbHK1, G6PDH-coupled NADH A340; inhibition, % at 10 µM; 0.11% of 220,000 active;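 active = inhibition of 50% or more in the single-dose primary screen; inactive = inhibition below 50%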
Biofilm kill mix: mixture kills Candida albicans biofilm cells; C. albicans biofilm persisters + clotrimazole, fluorescence viability; primary screen in compound mixtures of four per well; inhibition, % at 7.6 µM; 0.02% of 120,000 active; AID 1242;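 active = inhibition above 30.3% in the primary screen of four-compound pools, then above 30% when the compound was retested; inconclusive = passed the primary limit but could not be retested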;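 note: compounds exposed to preformed 24 h biofilms for 48 h; 0% = untreated biofilm control and 100% = clotrimazole plus chlorhexidine kill blank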
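Test system: C. albicans biofilms. Buffer or medium: RPMI/MOPS medium, pH 7.0. Timing: 48 h compound exposure at 37 °C. Technique: Alamar Blue fluorescence. Evaluation: percent inhibition of biofilm viability.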
Dynein transport: dynein cargo transport inhibition; 0.47% of 220,000 active; 3617.4 mouse cells, GR-EGFP nuclear translocation imaging; test concentration mostly 20 µM; stimulated with dexamethasone, 1 µM; hits give low values; z-score, hits read low;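 active = plate z-score of nuclear minus cytoplasmic receptor signal below a set negative limit, without overly bright fluorescence or cell loss, cut at about -3.5 in these data, passing the limit was not always enough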;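 note: z-score of nuclear minus cytoplasmic ring GR-EGFP intensity difference per well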
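Buffer or medium: tet-free, stripped-serum medium; reagent: dexamethasone at 1.0 µM final, 30 min; incubation: 48 h induction, 1 h compound, 30 min dex at 37 °C; measured by: formaldehyde fixation, Hoechst nuclear stain, 10x automated fluorescence imaging; read-out: nuclear-to-cytoplasmic GR-EGFP distribution per well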
S1P3 antag: blocks the human S1P3 receptor; 0.27% of 170,000 active; CHO S1P3 NFAT-BLA reporter, FRET fluorescence, antagonist mode; Q99500; inhibition, % at 4.98 µM;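 active = inhibition above the plate cutoff, the mean inhibition of test wells on that plate plus 3 SD, cut at about 28% in these data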;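 note: cells challenged with S1P at its EC80 of 0.8 µM; blue over green emission ratio from cleaved BLA substrate after 4 h stimulation; 0% = S1P-stimulated wells and 100% = unstimulated DMSO-only wells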
S1P4 antagonist: antagonists of human S1P4 receptor; inhibition, % at 4.98 µM; S1P4-expressing cells, antagonist mode, reporter read-out; 0.26% of 220,000 active; in the data active = inhibition above about 29%;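 note: 0% = wells stimulated with agonist and 100% = vehicle wells without agonist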
Dynein inh conf: dynein cargo transport inhibition, confirmation; calls only at 20 µM; 3617.4 GR-EGFP nuclear translocation imaging, dexamethasone-induced; 69% of 1,000 active; shares compounds with Dynein transport;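 active = inhibition of receptor movement into the nucleus at or above a set limit in both runs, with normal cell brightness and cell count; inconclusive = limit reached in only one run, brightness and count normal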;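 note: dexamethasone at 1 µM final in well for 30 min; nuclear minus cytoplasmic GR-EGFP mean intensity difference in channel 2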
Starred values were filed as active, the others as inactive; i = inactive; ? = inconclusive; / = no result shown; + = active, no number.

SMILES | S1P4 ag | Tb hexokinase | Biofilm kill mix | Dynein transport | S1P3 antag | S1P4 antagonist | Dynein inh conf
CCOC(=O)/C(=C\c1cccnc1)C(=O)c1cc(C(C)=O)c(Nc2ccccc2)s1 | -6 | -34 | / | -5.7* | / | 63* | +
O=C(/C=C/c1ccc(N2CCCCC2)c([N+](=O)[O-])c1)c1ccc(O)cc1 | -1 | -7 | -1 | -3.7* | 6 | 14 | +
Cc1ccccc1NC(=O)C(Cl)=C(Cl)Cl | 0 | 1 | 6 | -3.8* | -9 | 26 | +
CCc1nc(Sc2nnnn2-c2ccccc2)c2c3c(sc2n1)CCCC3 | 0 | 26 | 12 | -0.15 | 3 | 0 | /
O=[N+]([O-])c1c(NCCCO)cc(Sc2ccc(Cl)cc2)c2nonc12 | -1 | -29 | 28 | -4.7* | -3 | -6 | +
O=C1COc2ccc(C(=O)CCl)cc2N1 | 1 | -9 | 15 | -4* | -8 | 24 | +
O=C(Oc1ccccc1C(=O)Nc1ccccc1)c1ccc(Br)c([N+](=O)[O-])c1 | 1 | 33 | 11 | -3.9* | -3 | -10 | i
COc1ccc(Br)cc1-c1nc(CCl)cs1 | -1 | -1 | 0 | 0.072 | -8 | 4 | /
CC(C)(C)c1ccc(C(=O)NC(=S)NCc2cccnc2)cc1 | 3 | -2 | 8 | 3.4 | 1 | -3 | /
O=C(Nc1ccc(-n2cccc2)cc1)C1CC1 | 1 | -10 | 17 | 0.24 | -3 | -5 | /
CC(C(=O)Nc1cccnc1)c1ccc([N+](=O)[O-])cc1 (stereo not given) | 3 | -3 | 6 | -0.65 | -11 | -22 | /
CCN1/C(=C/c2ccc3ccccc3[n+]2CC)C=Cc2ccccc21 | 2 | -7 | / | 2 | / | -23 | /
O=C1C(Cl)=C(N2CCCCC2)C(=O)C(Cl)=C1c1cnc(N2CCCCC2)s1 | 1 | -4 | 1 | -4.9* | / | 2 | +
CC(C)CC(N)C(=O)OCc1ccc([N+](=O)[O-])cc1 (stereo not given) | 1 | 4 | 23 | 0.31 | -14 | 7 | /
Cc1ccc(/C=C/C(=O)Nc2ccc(Oc3ccccc3)cc2)o1 | 1 | -15 | 16 | -3.6* | 9 | -7 | i
O=c1[nH]c(C2CCN(S(=O)(=O)c3ccccc3)CC2)nc2c1nnn2Cc1ccccc1 | -1 | -3 | 7 | 1.3 | -6 | -5 | /
Cn1c(=O)c(NCCc2ccccc2)c2c3c(cccc31)C(=O)c1ccccc1-2 | 2 | 0 | / | -5.1* | / | -13 | +
O=[N+]([O-])c1ccc(C2=NN(CCO)C(=Nc3ccc(OC(F)(F)F)cc3)SC2)cc1 | 3 | -5 | 22 | -0.42 | 18 | -10 | /
CC(=O)c1cc(C(=O)N2CCCC(CCC(=O)N(C)CCc3ccccn3)C2)cs1 (stereo not given) | 1 | -8 | 10 | -0.54 | -12 | 0 | /
CCOCCCn1c(C)nc2c[n+](CC(=O)c3ccc4ccccc4c3)cc(Br)c21 | 0 | -13 | 10 | -0.69 | 3 | 7 | /
Cc1cc(C2=CC(C)(c3cc(C)oc3C)Nc3nc(C(F)(F)F)nn32)c(C)o1 (stereo not given) | 0 | -9 | / | -6.1* | 7 | -2 | +
COc1ccc(CCC(=O)Nc2ccccc2C(F)(F)F)cc1 | 3 | 1 | 13 | -0.52 | 7 | 4 | /
Cc1ccc(Sc2ccc(NC(=O)CCl)cc2)cc1C | -1 | 32 | 6 | -4.5* | 2 | 5 | +
COC(=O)NC(=C(Cl)Cl)S(=O)(=O)c1ccccc1 | -2 | -2 | / | -5.8* | / | 5 | +
O=C(Nc1ccc2c(c1)OCO2)c1n[nH]c(=O)c2ccccc12 | 1 | -8 | 15 | 0.022 | 0 | -17 | /
SMILES | S1P4 ag | Tb hexokinase | Biofilm kill mix | Dynein transport | S1P3 antag | S1P4 antagonist | Dynein inh conf
CCOC(=O)/C(=C\c1cccc(O)c1)c1nc2sc(C)c(C)c2c(=O)[nH]1 | -2 | 25 | 4 | -4.4* | 1 | 15 | +
CCc1ccccc1NC(=S)N(Cc1cccc(C)c1)c1cccnc1 | -1 | 2 | 9 | 1.2 | 5 | -5 | /
COC(C/C=C/C(=O)COCc1ccccc1)OC | / | 4 | 24 | -5.7* | / | / | +
CCS(=O)(=O)c1ccc(O)c(NC(=O)COc2ccc(OC)cc2)c1 | 1 | 1 | 13 | -1.2 | -16 | -5 | /
COc1ccc(C(=O)Nc2cccc(C)c2)cc1S(=O)(=O)N1CCOCC1 | 1 | -7 | / | -1.2 | -7 | -35 | /
N#C/C(=C\c1cc2c(cc1Br)OCO2)C(=O)NCC1CCCO1 (stereo not given) | 1 | -25 | 12 | -0.13 | -15 | -8 | /
CCOC(=O)C1=C(O)c2ccccc2C(=O)/C1=C\c1ccc(CC)cc1 | -3 | -5 | / | -4.7 | / | 7 | i
CCCCn1c(CCC)nc([N+](=O)[O-])c1Sc1ccc(Cl)cn1 | 0 | -9 | 2 | -3.6* | / | 21 | +
O=C(CCl)Nc1cccc(Oc2ccccc2)c1 | 10 | 5 | 15 | -4.3* | -11 | -4 | +
COc1cccc(-n2nnnc2SCC(=O)Nc2ccc(C(C)=O)cc2)c1 | 0 | -1 | 11 | -0.057 | / | 21 | /
COc1ccc(-n2c(CNC(=O)COc3ccc(Cl)cc3Cl)n[nH]c2=S)cc1 | 0 | -7 | 17 | 0.37 | 7 | -3 | /
Cc1ccc(CN=Cc2[nH]c3ccc(Br)c(Cl)c3c2O)cc1 | -2 | -13 | / | -4.3 | / | 3 | +
Cc1ccsc1/C=N/NC(=O)C1C(=O)NCC1c1ccccc1 (stereo not given) | 1 | -21 | 6 | -0.21 | -4 | 0 | /
O=C(N/N=C/c1ccc(N2CCCCC2)o1)c1ccccc1 | 0 | 29 | 12 | -3.8* | 2 | -8 | i
Cc1ccnn1CC(=O)N/N=C/c1cn[nH]c1-c1ccc(F)cc1 | 4 | -7 | 20 | -0.13 | -17 | -3 | /
O=C(CN1CCc2ccccc21)NC(=O)NC1CCCCC1 | 0 | -1 | 14 | -0.34 | -3 | -4 | /
O=[N+]([O-])c1ccc(N/N=C/c2cn(Cc3ccc(F)cc3)c3ccccc23)nc1 | 0 | -11 | 4 | -5.4 | 15 | 3 | ?
CC(=O)Nc1ccc(Nc2c3c4c(cccc4n(C)c2=O)C(=O)c2ccccc2-3)cc1 | 2 | -3 | 6 | 2 | -2 | -17 | /
CC(=O)OCCNc1cc(SCc2ccco2)c2nonc2c1[N+](=O)[O-] | 0 | -15 | 20 | -5.8* | 1 | -5 | +
CC(C)(C)C(=O)Cn1ncc(N2CCCC2)c(Br)c1=O | 0 | -14 | / | -0.48 | / | -12 | /
COc1ccc(F)c(CN2CCC(N3CCC(C(=O)N4CCOCC4)CC3)CC2)c1 | 2 | 2 | 9 | -0.049 | -10 | -26 | /
O=[N+]([O-])c1c(NCCCO)cc(SCc2ccco2)c2nonc12 | 0 | -4 | 14 | -3.5* | 6 | -12 | +

Source: PubChem (several laboratories)
